Reference: PubChem BioAssay AID617 (SRMLSC, 2007)

System: E. coli BW25113 ΔtolC growth inhibition, OD615
Experiment: growth inhibitors of E. coli tolC mutant, dose response, strain BW25113 ΔtolC::kan (AID 617)
Method in brief: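 Material: E. coli BW25113 ΔtolC::kan bacteria; input: inoculum from 1:1000-diluted 1.5 h subculture; medium: kanamycin-containing LB broth, 50 µg/mL; dosing: compounds in serially diluted dose-response series; incubation: 20 h exposure at 37 °C; measured by: absorbance at 615 nm; control set: chloramphenicol control, 30 µM final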

| Structure (SMILES) | IC50 [µM] |
| --- | --- |
| COc1ccc2nc(NC(=O)C3COc4ccccc4O3)sc2c1 (centres undefined) | 14.5 |
| CCCn1c(CNc2ccc(Br)cc2)nc2ccccc21 | 6.22 |
| COc1cccc(C(=O)Nc2nnc(-c3cccs3)o2)c1 | 3.87 |
| CC(O)c1c(OCc2ccccc2)ncnc1OCc1ccccc1 (centres undefined) | 10.7 |
| CCOC(=O)c1cc2sccc2n1Cc1ccc(C#N)cc1 | 11.1 |
| CCOC(=O)c1sc(NC(=O)c2c(C)nn(Cc3ccccc3)c2C)cc1C | 9.35 |
| CCOC(=O)Cc1nnc2c(Nc3ccccc3F)nc3nonc3n12 | 6.82 |
| Cc1cc(C(=O)CSc2nc3ccccc3o2)c(C)n1C1CC1 | 7.02 |
| CC(=O)Nc1nc2ccccc2n1Cc1ccccc1C | 18.1 |
| C=CCn1c(SCC(O)Cn2c3ccccc3c3ccccc32)nnc1-c1ccco1 (centres undefined) | 21.6 |
| CCC1CCCCN1C(=O)c1cc(-c2ccc(Cl)c(Cl)c2)on1 (centres undefined) | 10.3 |
| Cc1nn(-c2nc3ccccc3n2Cc2ccccc2)c2c1C(=O)CC(C)(C)C2 | 8.51 |
| O=C(NCCc1ccccc1)c1nc2c(nnn2Cc2ccccc2Cl)c(=O)[nH]1 | 4.65 |
| CCCCn1c(=O)n(Cc2cccc(F)c2)c(=O)c2c1ncn2Cc1ccco1 | 14.8 |
| COC(=O)c1cc(CSc2nc3ccc(C)cc3[nH]2)oc1C | 13.8 |
| COc1ccc(OC)c(Nc2nc(-c3cccs3)cs2)c1 | 28.2 |
| Cc1cc(N2CCC(C)CC2)nc(-n2nc(C)cc2C)n1 | 5.18 |
| Cc1noc(C)c1C(=O)Nc1sc(C)c(-c2ccccc2)c1C#N | 9.36 |
| CCn1c(C(=O)NCCCc2ccccc2)cc2sccc21 | 8.52 |
| Cc1cccc(N=c2oc3cc(O)ccc3cc2C(N)=O)c1 | 23 |
| CC(C)C(c1nnnn1C1CCCC1)N1CCCc2ccccc21 (centres undefined) | 15.7 |
| CCCCN(C)S(=O)(=O)c1ccc(C(=O)Nc2nnc(CSC)o2)cc1 | 0.86 |
| O=C(COc1ccccc1Br)c1ccc(O)cc1O | 13.1 |

| Structure (SMILES) | IC50 [µM] |
| --- | --- |
| COc1ccc2[nH]c(=O)c(CN(C(=O)NC3CCCCC3)C3CCCCC3)cc2c1 | 19.4 |
| C=C(C)COc1ccc(-c2n[nH]c(C)c2-c2ccccc2OC)c(O)c1 | 13.6 |
| Clc1ccc(Cn2ncc3c(NCc4ccco4)ncnc32)c(Cl)c1 | 53.4 |
| O=C(CN(C1CC1)S(=O)(=O)c1ccc(S(=O)(=O)NC2CCCCC2)cc1)Nc1ccccc1 | 10.5 |
| Cc1cc(N2CCCCC2)nc(SCc2ccc(C#N)cc2)n1 | 12.1 |
| Cc1ccc(S(=O)(=O)N(Cc2ccc(F)cc2)Cc2ccco2)cc1 | 7.01 |
| CCCCCSc1nnc(-c2cc(Br)ccc2N)c(=O)[nH]1 | 5.1 |
| N#Cc1c(N)oc(-c2ccc3c(c2)OCO3)c1-c1ccc2c(c1)OCO2 | 49.9 |
| CCCC(=O)c1ccc(N2CCCCCC2)c(F)c1 | 95.6 |
| O=C(CN1CCN(S(=O)(=O)c2ccc(F)cc2)CC1)Nc1ccc(Cl)c(C(F)(F)F)c1 | 9.07 |
| O=C(Nc1ncc(Br)s1)C(Cc1ccccc1)n1cccc1 (centres undefined) | 3.21 |
| Cc1nc2nc(-c3ccco3)[nH]n2c(=O)c1Cc1ccccc1 | 5.98 |
| C=CCn1c(SCC(=O)Nc2ccc3c(c2)CCC3)nnc1-c1cccs1 | 53.8 |
| CCn1c(C(=O)OC)cc2c1ccn2-c1ccc(F)cc1 | 17.2 |
| CC1(C)CC2CC(C)(CN2C(=O)c2cc(-c3ccccc3O)on2)C1 (centres undefined) | 3.42 |
| CCn1cc(C(=O)NCc2ccc3c(c2)OCO3)c(=O)c2cc(F)c(N3CCN(C)CC3)cc21 | 2.8 |
| COc1ccccc1C1CC(c2ccc(Cl)cc2)Nc2ncnn21 (centres undefined) | 15.1 |
| COc1ccccc1-n1c(=O)oc2ccc(Cl)cc2c1=O | 1.49 |
| c1ccc(CSc2nnc(-c3ccco3)n2Cc2ccccc2)cc1 | 13.8 |
| CCn1cc(C(=O)NC2CCCCC2C)c(=O)c2ccc(C)nc21 (centres undefined) | 5.31 |
| Oc1c(C(c2cccs2)N2CCN(c3cccc(Cl)c3)CC2)sc2ncnn12 (centres undefined) | 13.9 |
| CCOC(=O)c1cnc(-n2nc(C)cc2C)nc1NCc1ccccc1 | 0.68 |
| O=C(NCc1ccco1)c1cc2sccc2n1Cc1ccccc1 | 14.4 |

| Structure (SMILES) | IC50 [µM] |
| --- | --- |
| Cn1c(=O)c2c(nc(N3CCCCCC3)n2Cc2cccc3ccccc23)n(C)c1=O | 7.33 |
| COc1cccc(-c2cc(C(F)(F)F)nc(N3CCOCC3)n2)c1 | 16.5 |
| CCOc1cc(-c2c(C#N)c(N)nc3c2CCCC3C)ccc1O (centres undefined) | 6.26 |
| Cc1ccccc1C1=NCC(=O)N(CC(=O)NCc2ccco2)c2sc3c(c21)CCCC3 | 28.6 |
| N#C/C(=C\c1ccco1)Sc1nc2ccccc2s1 | 8.6 |
| CC(C)(C)c1ccc(Cn2nnc3c(=O)[nH]c(C4CCCN(C(=O)Cc5cccs5)C4)nc32)cc1 (centres undefined) | 15.6 |
| COC(=O)c1c(NC(=O)c2ccc(C)o2)sc2c1CCCCC2 | 28.4 |
| COc1ccccc1-c1nnc(NC(=O)c2ccc(S(=O)(=O)N(C)C)cc2)o1 | 3.77 |
| CCN(c1cccc(C(F)(F)F)c1)S(=O)(=O)c1ccc2c(c1)CCN2C(=O)C1CC1 | 50.9 |
| O=C(Nc1ccc(Cl)c(C(F)(F)F)c1)c1ccco1 | 7.46 |
| COCCn1nnnc1C(C(C)C)N(Cc1ccccc1)Cc1cc2cc(OC)ccc2[nH]c1=O (centres undefined) | 11 |
| COc1cccc(C2/C(=C(/O)c3ccc(C)cc3)C(=O)C(=O)N2Cc2ccco2)c1 (centres undefined) | 4.54 |
| CCOC(=O)c1c(C)c(C(=O)Nc2cc(OC)ccc2OC)c(C)n1CC | 24.3 |
| COc1cccc(-c2cc(C(=O)N3CC4(C)CC3CC(C)(C)C4)no2)c1 (centres undefined) | 11 |
| Cc1cccc(OCCCCc2c(C)n[nH]c2C)c1C | 1.56 |
| c1ccc(-c2csc(N3CCN(c4ccccn4)CC3)n2)cc1 | 8.99 |
| Cc1oc2c(CN3CCCC3)c(O)ccc2c(=O)c1-c1ccc(Br)cc1 | 25.5 |
| CC1=C(C(=O)OCC(C)C)C(c2cc3c(cc2Br)OCO3)NC(=O)N1C (centres undefined) | 18.1 |
| O=C(O)c1cc(Cl)c2ccccc2c1O | 10.1 |
| O=C(c1ccc(COc2ccc3c(c2)CCC3)o1)N1CCN(c2ccccc2)CC1 | 10.7 |
| CCn1cc(Br)c(C(=O)Nc2ccc(C(=O)OC(C)C)cc2)n1 | 12.3 |
| O=C(CSc1ncn(-c2ccccc2)n1)Nc1nc2c(s1)CCCC2 | 16.9 |
| COCc1nnc(NC(=O)c2ccc(S(=O)(=O)N(C)c3ccccc3)cc2)o1 | 6.56 |

| Structure (SMILES) | IC50 [µM] |
| --- | --- |
| CC1=CC(C)(C)N(C(=O)c2ccc(F)cc2)c2cc3c(cc21)OCO3 | 12.7 |
| CCCCCn1c(SCCC(C)C)nc2c1c(=O)[nH]c(=O)n2C | 38 |
| CCCN(CCC)S(=O)(=O)c1ccc(C(=O)Nc2nnc(-c3cccc(OC)c3)o2)cc1 | 0.26 |
| COCc1nnc(NC(=O)c2ccc(S(=O)(=O)N3CCCCCC3)cc2)o1 | 7.62 |
| O=C(Cc1ccccc1F)Nc1nc(-c2cccs2)cs1 | 6.95 |
| COc1cc2cc(C(c3nnnn3C3CCCCC3)N(C)C3CCCCC3)c(=O)[nH]c2cc1OC (centres undefined) | 9.71 |
| CCCOC(=O)c1ccc(-c2c(C)noc2-c2ccc(OC)cc2O)o1 | 4.71 |
| Cc1cc2n(n1)C(c1ccc3c(c1)OCO3)Nc1c(C)cccc1-2 (centres undefined) | 29.6 |
| CCc1cc2c(N3CCN(c4ccccc4)CC3)ncnc2s1 | 13.6 |
| CCN(CC)c1ccc(C(=O)n2cnc3ccccc32)cc1 | 15 |
| CN1/C(=C\C(=O)COc2ccc3c(c2)OCO3)C(C)(C)c2ccccc21 | 11.2 |
| Brc1ccc(CSc2nnc(-c3cnccn3)n2Cc2ccco2)cc1 | 63.4 |
| C=CCSc1n[nH]c(-c2ccc(OCCCC)cc2)n1 | 93.1 |
| COc1ccc(OCC(O)CNc2ccc(Br)cc2)cc1 (centres undefined) | 12.7 |
| COc1nc(N(c2ccccc2)c2ccccc2)nc(-n2ccnc2)n1 | 5.65 |
| Cn1c(Oc2ccccc2NCc2cc(Br)ccc2O)cc(=O)n(C)c1=O | 4.08 |
| Cc1ccc(-c2noc(CCC(=O)N3CCCc4ccccc43)n2)cc1 | 12.8 |
| CCC(Oc1ccccc1)C(=O)Nc1nnc(C(F)(F)F)s1 (centres undefined) | 9.18 |
| COc1ccccc1-c1nnc(SC/C(O)=C(\C#N)c2nc3ccccc3[nH]2)n1C1CCCCC1 | 10.2 |
| C=CCc1c(C)nc(SCc2nc3ccccc3c(=O)[nH]2)[nH]c1=O | 6.54 |
| N#C/C(=C\c1ccc[nH]1)Sc1nc2ccccc2s1 | 4.28 |
| O=C(CSc1nnnn1C1CCCCC1)Nc1cccc(NC(=O)c2ccco2)c1 | 15.5 |
| CCOC(=O)Cc1csc(NC(=O)c2csc3c2CCCC3)n1 | 16.4 |

| Structure (SMILES) | IC50 [µM] |
| --- | --- |
| Cc1ccc(-c2noc(CSc3nnnn3C3CCCCC3)n2)cc1 | 12.9 |
| Cc1cc(SCC#N)n2nc(C)c(-c3ccccc3)c2n1 | 48.5 |
| C=C(C)COc1ccc(-c2ncncc2Oc2ccc(OC)cc2)c(O)c1 | 14 |
| N#CC1=C(SCC(=O)c2cc3ccccc3oc2=O)NC(=O)C(C#N)C12CCCC2 (centres undefined) | 12.7 |
| CCOc1ccccc1N1CCN(C(=O)Nc2ccc(F)c(Cl)c2)CC1 | 10.2 |
| CCC(=NCc1ccc2c(c1)OCO2)c1c(O)n(C2CCCCC2)c(=O)[nH]c1=O | 12 |
| O=C1CC(c2ccco2)CC2=C1C1c3ccccc3C(=O)N1c1ccccc1N2 (centres undefined) | 22.7 |
| O=C1OC(c2ccc(O)cc2)(c2ccc(O)cc2)c2ccccc21 | 4.01 |
| Cc1ccc(-c2csc3ncn(-n4c(C)ccc4C)c(=O)c23)o1 | 14.9 |
| CC1CCCc2sc3nc(NCc4ccco4)n4ncnc4c3c21 (centres undefined) | 11.6 |
| O=C(Nc1cccc(C(F)(F)F)c1)N1CCC(c2nc(-c3ccc(F)cc3)no2)CC1 | 3.75 |
| COC(=O)CNS(=O)(=O)c1ccc(Cc2ccc(S(=O)(=O)NCC(=O)OC)cc2)cc1 | 1.29 |
| CSc1ccc(S(=O)(=O)Nc2ccc(N3CCOCC3)c(Cl)c2)cc1 | 6.56 |
| O=C(Nc1nc(-c2ccccc2)ns1)c1cccs1 | 28.4 |
| CC(C)COC(=O)NCCOC(=O)Nc1cccc(Cl)c1 | 19.6 |
| CCSCC1COC(c2cccn2Cc2ccc(C)cc2)=N1 (centres undefined) | 39.4 |
| COc1ccc(OCC(O)Cn2c(=N)n(Cc3ccccc3)c3ccccc32)cc1 (centres undefined) | 23.9 |
| Cn1c(=O)n(CCCOc2ccc(Br)cc2)c2ccccc21 | 13.8 |
| COc1ccc(CCNC(=O)c2cc3sc(Cl)cc3n2C)cc1OC | 30.8 |
| CC(=O)c1c(C)n([O-])c2ccccc2[n+]1=O | 3.89 |
| CC1=C(C(=O)OC2CCCCCCC2)C(c2cccc(O)c2)NC(=O)N1 (centres undefined) | 12.3 |
| Cc1cc(C)c2cc(CN(CCO)C(c3nnnn3Cc3ccc(F)cc3)C(C)C)c(=O)[nH]c2c1 (centres undefined) | 21.7 |
